Screens (PubChem BioAssay)
TRPC4 act – TRPC4 (mouse) channel activation | hit rate 0.49% among 310,000 | HEK293 TRPC4beta/mu-opioid, Fluo4 calcium fluorescence; active compounds read high | B-score at 10 µM | AID 2237 | Q9QUQ5;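 active = B-score above 5 SD of library B-scores, and initial fluorescence ratio not above library mean plus 5 SD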;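 also: positive B-score marks a calcium rise read as TRPC4 activation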
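Assay system: HEK293 cells stably co-expressing mouse TRPC4beta and mu-opioid receptor / Timing: Fluo4 dye loading 45 min at room temperature, 110 s recording / Signal: Fluo4 calcium-sensitive dye fluorescence, kinetic, 1 Hz baseline / Read-out: integrated baseline-normalised fluorescence ratio, converted to per-well B score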
TRPC4 PAM – allosterically enhances the mouse TRPC4 cation channel. Q9QUQ5. HEK293 TRPC4beta/mu-opioid, DAMGO EC20, Fluo-4 Ca2+ flux; active compounds read high. B-score at 10 µM. hit rate 0.42% among 310,000. AID 2227;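 active = B-score of calcium response area above 5 SD of library B-scores, with initial fluorescence ratio within 5 SD of library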
TRPC6 activator – mouse TRPC6 channel activation; AID 2550; HEK293-TRPC6 membrane potential dye fluorescence; active compounds read high; hit rate 0.13% among 310,000; B-score at 10 µM;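 active = B-score of the integrated fluorescence ratio above library mean plus 3 SD, and starting fluorescence ratio within library mean plus 5 SD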;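 also: higher score means more depolarization so channel activation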
Target sequence (Q61143 whole entry, looked up): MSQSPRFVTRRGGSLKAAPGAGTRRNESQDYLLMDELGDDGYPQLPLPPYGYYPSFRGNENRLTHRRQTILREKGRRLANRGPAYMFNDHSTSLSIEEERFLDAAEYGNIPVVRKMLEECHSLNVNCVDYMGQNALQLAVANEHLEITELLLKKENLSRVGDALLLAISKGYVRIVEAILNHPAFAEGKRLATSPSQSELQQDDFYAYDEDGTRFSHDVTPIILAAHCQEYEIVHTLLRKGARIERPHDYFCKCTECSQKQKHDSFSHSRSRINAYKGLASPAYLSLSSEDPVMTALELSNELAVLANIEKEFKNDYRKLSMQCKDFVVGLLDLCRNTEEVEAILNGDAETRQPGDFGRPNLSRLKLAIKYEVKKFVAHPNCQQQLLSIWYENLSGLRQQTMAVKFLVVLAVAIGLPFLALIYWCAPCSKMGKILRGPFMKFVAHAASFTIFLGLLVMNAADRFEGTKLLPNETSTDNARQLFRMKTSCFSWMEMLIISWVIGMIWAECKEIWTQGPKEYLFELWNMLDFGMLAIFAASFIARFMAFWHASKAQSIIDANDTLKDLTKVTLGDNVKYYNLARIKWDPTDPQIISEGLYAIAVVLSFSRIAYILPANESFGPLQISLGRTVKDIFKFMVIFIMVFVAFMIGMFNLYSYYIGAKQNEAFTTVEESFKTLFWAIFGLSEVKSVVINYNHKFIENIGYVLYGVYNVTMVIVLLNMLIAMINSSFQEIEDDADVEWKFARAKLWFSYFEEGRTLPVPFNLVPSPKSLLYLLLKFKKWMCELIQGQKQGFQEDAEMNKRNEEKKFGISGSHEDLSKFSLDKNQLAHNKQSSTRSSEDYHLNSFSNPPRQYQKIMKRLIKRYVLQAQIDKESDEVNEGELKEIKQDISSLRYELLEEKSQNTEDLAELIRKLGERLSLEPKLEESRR
TRPC4 block – TRPC4 (mouse) channel inhibition; HEK293 TRPC4beta/mu-opioid, DAMGO-evoked Fluo4 calcium flux; active compounds read low; B-score at 10 µM; hit rate 0.39% among 300,000; AID 2247;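 active = B-score over 3 SD under the library average, no early fluorescence shift, positive overall ratio signal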
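Assay system: Stable TRPC4beta/mu-opioid receptor HEK293 cells | Reagent: DAMGO in two steps, submaximal then maximal | Compound dosing: Single concentration per test compound | Signal: Fluo4 Ca2+ flux fluorescence | Evaluation: Per-well B score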
CR mimetic SO – caloric restriction mimetics inhibiting age-related superoxide in yeast | S. cerevisiae aged cells, superoxide DHE fluorescence; active compounds read low | superoxide response (% of plate mean), % at 10 µM | hit rate 0.18% among 330,000;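 active = superoxide response under a set limit, about three screen SD below normal, cut at about 65% in these data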;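 also: yeast aged for seven days with compound at 30 °C before DHE staining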
TRPC6 inhibitor – mouse TRPC6 channel inhibition; AID 2553; HEK293-TRPC6, membrane potential dye, ACh-evoked depolarization; active compounds read low; B-score at 10 µM; Q61143; hit rate 1.1% among 310,000;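 active = B-score under library mean minus 3 SD, initial fluorescence not abnormally high, positive integrated signal ratio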;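 also: B-score derived from integrated fluorescence ratio over the kinetic read; more negative B-score means stronger inhibition of depolarization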
TRPC4 spec 2 – second check of whether TRPC6 inhibitors also affect mouse TRPC4 | hit rate 42% among 920 | shares compounds with TRPC6 inhibitor | HEK293 TRPC4/MOR, membrane potential dye fluorescence; channel activated by saturating DAMGO dose | inhibition, % at 10 µM;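 active = compounds whose fluorescence signal differed from control wells by over 3 SD, either direction, in both duplicate plates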
TRPC4 spec – tests whether TRPC6 inhibitors also affect mouse TRPC4 | hit rate 61% among 920 | HEK293 TRPC4/mu-opioid, membrane potential fluorescence | activity change, negative = inhibition, % at 10 µM | AID 2777 | shares compounds with TRPC6 inhibitor;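 active = rise or fall in signal beyond 3 SD of buffer-only wells in both replicate plates, either sign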;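 also: integrated kinetic ratio of fluorescence range over baseline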
HEK293 MPD ctr 2-1 – parental HEK293 nonspecific activity of TRPC6 inhibitors, second screen | AID 2779 | parental HEK293 membrane potential dye fluorescence; maximal acetylcholine challenge after compound addition | hit rate 31% among 920 | shares compounds with TRPC6 inhibitor | signal change vs control, % at 10 µM;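 active = membrane potential signal moving either way by over 3 SD of the maximum-effect control, in both duplicate plates, meaning non-specific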
HEK293 MPD ctr-1 – checks TRPC6 inhibitor effects in parental HEK293 cells | shares compounds with TRPC6 inhibitor | parental HEK293 membrane potential dye fluorescence | membrane potential signal change, % at 10 µM | hit rate 60% among 920 | AID 2780;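 active = membrane potential signal shifting up or down by more than 3 SD of buffer-only wells, on both duplicate plates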
HEK293 MPD ctr-2 – parental HEK293 nonspecific activity of TRPC6 modulators | AID 488924 | membrane potential dye fluorescence | membrane potential signal change, % at 10 µM | shares compounds with TRPC6 inhibitor | hit rate 51% among 2,400;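 active = membrane potential signal moves up or down beyond 5 SD from buffer-only wells, on both duplicate plates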
HEK293 MPD ctr 2-2 – second counter-screen for TRPC6 modulators: effect in parental HEK293 cells | shares compounds with TRPC6 inhibitor | membrane potential dye fluorescence; after compound, maximal acetylcholine stimulation | inhibition, % at 10 µM | hit rate 14% among 2,400 | AID 488926;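 active = membrane potential signal drops by more than 5 SD from the mean control signal, in both duplicate plates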
TRPC4/MOR mod – tests whether TRPC6 modulators also affect mouse TRPC4 | shares compounds with TRPC6 inhibitor | HEK293 TRPC4/mu-opioid, membrane potential fluorescence | percent change from control (negative = decrease, positive = increase), % at 10 µM | hit rate 69% among 2,400 | AID 488927;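 active = membrane potential signal moved up or down beyond 5 SD of buffer control wells, in both duplicate plates, actives on both sides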
TRPC4/MOR inh 2 – second check of whether TRPC6 modulators also affect mouse TRPC4 | shares compounds with TRPC6 inhibitor | HEK293 TRPC4/mu-opioid, membrane potential dye fluorescence; stimulated with maximal-effect DAMGO | inhibition, % at 10 µM | hit rate 55% among 2,400;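 active = drop in membrane potential signal beyond 5 SD of the control wells in both duplicate plates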;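 also: TRPC4 counter screen for TRPC6 hits run under conditions tuned for TRPC6 not TRPC4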
TRPC6 block conf – mouse TRPC6 inhibitor confirmation | inhibition, % at 10 µM | shares compounds with TRPC6 inhibitor | HEK293-TRPC6, membrane potential dye, ACh-evoked depolarization | hit rate 43% among 3,300;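 active = fluorescence ratio falls more than 5 SD below the full-stimulation control mean, in both duplicate runs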;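 also: integrated fluorescence ratio of peak minus minimum over baseline after agonist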
TRPC6 act confirm – confirmation of mouse TRPC6 activators; HEK293-TRPC6 membrane potential dye fluorescence, FDSS; shares compounds with TRPC6 inhibitor; activation, % at 10 µM; hit rate 11% among 2,800; AID 488961;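 active = ratio signal rise beyond 5 SD above unstimulated control wells' mean, seen in both duplicate runs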
Each line names hits and unclear results; the compound was inactive in the other large screens (follow-up assays come after a bar, where shown). An excerpt weighted towards active compounds, which were near 2.3% of everything screened.

CN1CCN(CC(=O)N2c3ccc(S(=O)(=O)NCCNC(=O)OC(C)(C)C)cc3C(=O)Nc3cccnc32)CC1	none
COc1ccccc1Nc1nc(N)nc(CSC(=S)N2CCCCC2C)n1 (stereo not given)	TRPC6 inhibitor -7.8 | TRPC4 spec 2 inactive | TRPC4 spec inactive | HEK293 MPD ctr 2-1 inactive | HEK293 MPD ctr-1 inactive | TRPC6 block conf inactive | TRPC6 act confirm inactive
O=C1C2C3C=CC(C3)C2C(=O)N1Nc1c(Cl)cc(Cl)cc1Cl (stereo not given)	none
Cc1nc(=S)c2ccccc2[nH]1	none
COc1ccc(NC(=O)c2sccc2C)c([N+](=O)[O-])c1	none
Cc1c(Cl)c([N+](=O)[O-])nn1CCCC(=O)Nc1c(C)n(C)n(-c2ccccc2)c1=O	TRPC6 inhibitor -6.52 | HEK293 MPD ctr-2 inactive | HEK293 MPD ctr 2-2 inactive | TRPC4/MOR mod inactive | TRPC4/MOR inh 2 inactive | TRPC6 block conf inactive | TRPC6 act confirm inactive
CN1CCN(S(=O)(=O)c2ccc(NC(=S)NC(=O)C3CCCCC3)cc2)CC1	none
COc1ccc(CCNc2c3ccccc3nc3ccccc23)cc1OC	TRPC6 inhibitor -6.84 | TRPC4 spec 2 67.5% | TRPC4 spec -23.6% | HEK293 MPD ctr 2-1 inactive | HEK293 MPD ctr-1 -411.5% | TRPC6 block conf inactive | TRPC6 act confirm inactive
CN(C)C(CNC(=O)CCNC(=O)c1ccc(Br)cc1)c1ccco1 (stereo not given)	none
Cc1cccc(C(=O)NNC2=C(C(=O)C(F)(F)F)CCC2)c1O	TRPC6 inhibitor -7.6 | TRPC4 spec 2 inactive | TRPC4 spec -12% | HEK293 MPD ctr 2-1 inactive | HEK293 MPD ctr-1 -190% | TRPC6 block conf inactive | TRPC6 act confirm inactive
Cc1cccc(-c2nsc(SCC(=O)Nc3nccs3)n2)c1	TRPC6 inhibitor -5.7 | HEK293 MPD ctr-2 inactive | HEK293 MPD ctr 2-2 inactive | TRPC4/MOR mod inactive | TRPC4/MOR inh 2 inactive | TRPC6 block conf inactive | TRPC6 act confirm inactive
O=C(C1CCN(CCCc2ccccc2)CC1)N(CCc1ccccc1)Cc1ccccc1	TRPC6 inhibitor -5.5 | HEK293 MPD ctr-2 110% | HEK293 MPD ctr 2-2 inactive | TRPC4/MOR mod inactive | TRPC4/MOR inh 2 86% | TRPC6 block conf 68%
